Assay results taken from ChEMBL document CHEMBL2440113, “Synthesis, radiofluorination, and in vivo evaluation of novel fluorinated and iodinated radiotracers for PET imaging and targeted radionuclide therapy of melanoma” (J Med Chem, 2013).

Legend:
[1] = Octanol-water partition coefficient, log D of the compound at pH 7.4; type: physicochemical
Method in brief: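 About 74 kBq radiotracer was shaken in PBS pH 7.4 / octanol (1:1 mL), vortexed 1 min three times at room temperature, then centrifuged (3,000 rpm, 5 min). Both phases were gamma-counted. Three independent experiments in duplicate.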

[2] = Stability of the compound in saline after 6 hrs; type: physicochemical; conditions: read-out: Stability
Method in brief: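 Formulated radiotracer was kept in saline at room temperature; radiochemical purity was checked by analytical radio-HPLC over at least 6 h after preparation.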

[3] = tested on: Kidney; assay: Biodistribution in kidney of C57BL/6J mouse harboring mouse B16-Bl6 cells at 9 to 12 MBq, iv after 3 hrs by PET analysis; type: ADME, organism-based; conditions: in vivo
Method in brief: (§1)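 Ex vivo dissection in B16Bl6-bearing C57BL/6J mice (3x10⁵ cells s.c. right shoulder), done at day 10 or 14 after implantation. The ¹⁸F tracer was given i.v. at 9-12 MBq. Mice were killed by CO₂ at 1, 2 or 3 h. Tumor, organs and tissues were excised, weighed and gamma-counted, then decay-corrected and expressed as %ID/g. n=3-6 per group; mean ± SD.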

[4] = tested on: Mus musculus; assay: Biodistribution in cecum of C57BL/6J mouse harboring mouse B16-Bl6 cells at 9 to 12 MBq, iv after 3 hrs by PET analysis; type: ADME, organism-based, Caecum; conditions: in vivo; method in brief: as §1
[5] = tested on: Stomach; assay: Biodistribution in stomach of C57BL/6J mouse harboring mouse B16-Bl6 cells at 9 to 12 MBq, iv after 3 hrs by PET analysis; type: ADME, organism-based; conditions: in vivo
Method in brief: (§2)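 Ex vivo biodistribution. C57BL/6J mice bearing subcutaneous B16Bl6 tumours (3x10⁵ cells, shoulder), day 10 or 14, received [18F]tracer iv (9-12 MBq). They were killed by CO₂ at 1, 2 or 3 h. Tumours and organs were excised, weighed and gamma-counted. Results are decay-corrected % ID/g; ratios are tumour over tissue. n=3-6 per group; mean ± SD.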

[6] = tested on: Liver; assay: Biodistribution in liver of C57BL/6J mouse harboring mouse B16-Bl6 cells at 9 to 12 MBq, iv after 3 hrs by PET analysis; type: ADME, organism-based; conditions: in vivo; method in brief: as §1
[7] = tested on: Zone of skin; assay: Biodistribution in skin of C57BL/6J mouse harboring mouse B16-Bl6 cells at 9 to 12 MBq, iv after 3 hrs by PET analysis; type: ADME, organism-based; conditions: in vivo; method in brief: as §1
[8] = tested on: Mus musculus; assay: Biodistribution in eyes of C57BL/6J mouse harboring mouse B16-Bl6 cells at 9 to 12 MBq, iv after 3 hrs by PET analysis; type: ADME, organism-based, Eye; conditions: in vivo; method in brief: as §1
[9] = tested on: Brain; assay: Biodistribution in brain of C57BL/6J mouse harboring mouse B16-Bl6 cells at 9 to 12 MBq, iv after 2 hrs by PET analysis; type: ADME, organism-based; conditions: in vivo; method in brief: as §1
[10] = tested on: Heart; assay: Biodistribution in heart of C57BL/6J mouse harboring mouse B16-Bl6 cells at 9 to 12 MBq, iv after 2 hrs by PET analysis; type: ADME, organism-based; conditions: in vivo; method in brief: as §1
[11] = tested on: Lung; assay: Biodistribution in lung of C57BL/6J mouse harboring mouse B16-Bl6 cells at 9 to 12 MBq, iv after 2 hrs by PET analysis; type: ADME, organism-based; conditions: in vivo; method in brief: as §1
[12] = tested on: Mus musculus; assay: Biodistribution in cecum of C57BL/6J mouse harboring mouse B16-Bl6 cells at 9 to 12 MBq, iv after 2 hrs by PET analysis; type: ADME, organism-based, Caecum; conditions: in vivo; method in brief: as §1
[13] = tested on: Mus musculus; assay: Biodistribution in small intestine of C57BL/6J mouse harboring mouse B16-Bl6 cells at 9 to 12 MBq, iv after 2 hrs by PET analysis; type: ADME, organism-based; conditions: in vivo; method in brief: as §1
[14] = tested on: Zone of skin; assay: Biodistribution in skin of C57BL/6J mouse harboring mouse B16-Bl6 cells at 9 to 12 MBq, iv after 2 hrs by PET analysis; type: ADME, organism-based; conditions: in vivo; method in brief: as §1
[15] = tested on: Bone; assay: Biodistribution in bones of C57BL/6J mouse harboring mouse B16-Bl6 cells at 9 to 12 MBq, iv after 2 hrs by PET analysis; type: ADME, organism-based, Bone element; conditions: in vivo; method in brief: as §1
[16] = tested on: Mus musculus; assay: Biodistribution in tumor of C57BL/6J mouse harboring mouse B16-Bl6 cells at 9 to 12 MBq, iv after 2 hrs by PET analysis; type: ADME, organism-based, Neoplasm; conditions: in vivo; method in brief: as §2
[17] = tested on: Nucleic Acid; assay: Ratio of drug level in tumor to bone in C57BL/6J mouse harboring mouse B16-Bl6 cells at 9 to 12 MBq, iv after 1 hr by PET analysis; type: ADME, organism-based; conditions: in vivo; method in brief: as §2
[18] = Ratio of drug level in tumor to blood in C57BL/6J mouse harboring mouse B16-Bl6 cells at 9 to 12 MBq, iv after 1 hr by PET analysis; type: ADME, organism-based; method in brief: as §2
[19] = tested on: Brain; assay: Biodistribution in brain of C57BL/6J mouse harboring mouse B16-Bl6 cells at 9 to 12 MBq, iv after 1 hr by PET analysis; type: ADME, organism-based; conditions: in vivo; method in brief: as §1
[20] = tested on: Heart; assay: Biodistribution in heart of C57BL/6J mouse harboring mouse B16-Bl6 cells at 9 to 12 MBq, iv after 1 hr by PET analysis; type: ADME, organism-based; conditions: in vivo; method in brief: as §1
[21] = tested on: Pancreas; assay: Biodistribution in pancreas of C57BL/6J mouse harboring mouse B16-Bl6 cells at 9 to 12 MBq, iv after 1 hr by PET analysis; type: ADME, organism-based; conditions: in vivo; method in brief: as §1
[22] = tested on: Kidney; assay: Biodistribution in kidney of C57BL/6J mouse harboring mouse B16-Bl6 cells at 9 to 12 MBq, iv after 1 hr by PET analysis; type: ADME, organism-based; conditions: in vivo; method in brief: as §1
[23] = tested on: Mus musculus; assay: Biodistribution in cecum of C57BL/6J mouse harboring mouse B16-Bl6 cells at 9 to 12 MBq, iv after 1 hr by PET analysis; type: ADME, organism-based, Caecum; conditions: in vivo; method in brief: as §1
[24] = tested on: Mus musculus; assay: Biodistribution in colon and feces of C57BL/6J mouse harboring mouse B16-Bl6 cells at 9 to 12 MBq, iv after 1 hr by PET analysis; type: ADME, organism-based; conditions: in vivo; method in brief: as §1
[25] = tested on: Mus musculus; assay: Biodistribution in small intestine of C57BL/6J mouse harboring mouse B16-Bl6 cells at 9 to 12 MBq, iv after 1 hr by PET analysis; type: ADME, organism-based; conditions: in vivo; method in brief: as §1
[26] = tested on: Stomach; assay: Biodistribution in stomach of C57BL/6J mouse harboring mouse B16-Bl6 cells at 9 to 12 MBq, iv after 1 hr by PET analysis; type: ADME, organism-based; conditions: in vivo; method in brief: as §1
[27] = tested on: Zone of skin; assay: Biodistribution in skin of C57BL/6J mouse harboring mouse B16-Bl6 cells at 9 to 12 MBq, iv after 1 hr by PET analysis; type: ADME, organism-based; conditions: in vivo; method in brief: as §1
[28] = tested on: Mus musculus; assay: Biodistribution in eyes of C57BL/6J mouse harboring mouse B16-Bl6 cells at 9 to 12 MBq, iv after 1 hr by PET analysis; type: ADME, organism-based, Eye; conditions: in vivo; method in brief: as §1
[29] = tested on: Mus musculus; assay: Biodistribution in tumor of C57BL/6J mouse harboring mouse B16-Bl6 cells at 9 to 12 MBq, iv after 1 hr by PET analysis; type: ADME, organism-based, Neoplasm; conditions: in vivo; method in brief: as §2
[30] = tested on: Bone; assay: Biodistribution in bone of C57BL/6J mouse harboring mouse B16-Bl6 cells at 8 to 12 MBq, iv after 1 hr by PET analysis; type: ADME, organism-based, Bone element; conditions: in vivo
Method in brief: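 C57BL/6J mice were inoculated s.c. on the right shoulder with 3x10⁵ B16Bl6 cells in PBS under isoflurane, and imaged at day 10 or 14 (tumor volume 431.8 ± 154.3 mm³). The ¹⁸F tracer was given i.v. via tail vein, 8-12 MBq (methods: 9-12 MBq/0.15 mL). Under ketamine/xylazine i.p., a 25-min whole-body static PET scan ran at 1 h. ROI %ID/g = counts/g/min ÷ injected dose. n=2-8; mean ± SD.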

| Structure (SMILES) | logD [1] | remaining at 6 h [2] [%] | Drug uptake [3] [% ID/g] | Drug uptake [4] [% ID/g] | Drug uptake [5] [% ID/g] | Drug uptake [6] [% ID/g] | Drug uptake [7] [% ID/g] | Drug uptake [8] [% ID/g] | Drug uptake [9] [% ID/g] | Drug uptake [10] [% ID/g] | Drug uptake [11] [% ID/g] | Drug uptake [12] [% ID/g] | Drug uptake [13] [% ID/g] | Drug uptake [14] [% ID/g] | Drug uptake [15] [% ID/g] | Drug uptake [16] [% ID/g] | Ratio [17] | Kp at 1 h [18] | Drug uptake [19] [% ID/g] | Drug uptake [20] [% ID/g] | further results |
| --- | --- | --- | --- | --- | --- | --- | --- | --- | --- | --- | --- | --- | --- | --- | --- | --- | --- | --- | --- | --- | --- |
| CCN(CCNC(=O)c1cnc2cc(I)ccc2n1)CCOCCOCCOCC[18F] | 1.52 | > 99 | 2.19 | 10.79 | 2.81 | 1.99 | 1.05 | 17.96 | 1.39 | 2.14 | 1.65 | 8.94 | 4.28 | 1.51 | 1.96 | 13.07 | 10.11 | 10.2 | 1.82 | 2.72 | Drug uptake [21]: 2.09 % ID/g; Drug uptake [22]: 3.46 % ID/g; Drug uptake [23]: 7.27 % ID/g; Drug uptake [24]: 7.17 % ID/g; Drug uptake [25]: 7.58 % ID/g; Drug uptake [26]: 4.41 % ID/g; Drug uptake [27]: 1.44 % ID/g; Drug uptake [28]: 18.36 % ID/g; Drug uptake [29]: 14.05 % ID/g; Drug uptake [30]: 1.98 % ID/g |
| CCN(CCNC(=O)c1cnc2cc(I)ccc2n1)CCOCCOCCOCCOCCOCCOCCOCC[18F] | 0.95 | > 99 | 2.6 | 29.31 | 5.39 | 2.6 | 1.47 | 13.43 | 1.03 | 1.7 | 1.72 | 12.1 | 19.51 | 0.94 | 2.13 | 5.81 | 5.35 | 8.29 | 1.03 | 1.58 | Drug uptake [21]: 2.63 % ID/g; Drug uptake [22]: 3.6 % ID/g; Drug uptake [23]: 6.37 % ID/g; Drug uptake [24]: 7.39 % ID/g; Drug uptake [25]: 16.68 % ID/g; Drug uptake [26]: 5.87 % ID/g; Drug uptake [27]: 1.22 % ID/g; Drug uptake [28]: 12.24 % ID/g; Drug uptake [29]: 9.81 % ID/g; Drug uptake [30]: 2.48 % ID/g |
